Measured values taken from ChEMBL document CHEMBL1136923, “Highly potent, orally available anti-inflammatory broad-spectrum chemokine inhibitors” (J Med Chem, 2009).
Values belong to the compound of their own block, whether it stands above or below them.

Experiments:
[1] = target: C-C chemokine receptor type 2 (Homo sapiens) (UniProt P41597); test: Antagonist activity at CCR2 in human THP1 cells assessed as inhibition of CCL2-induced chemotaxis after 2 hrs by microtiter format trans-well migration assay; type: functional, cell-based; conditions: THP-1
Summary of the method: (§1)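 Microtiter trans-well migration assay in Gey's balanced salt solution with 1 mg/mL endotoxin-free BSA, no fetal calf serum. Migration ran 2 h at 37 °C. Compounds dissolved in DMSO and added to both top and bottom compartments, final DMSO 1%.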

Mus musculus [2] = test: Antiinflammatory activity in mouse assessed as inhibition of LPS-induced TNFalpha upregulation at 0.00216 mg, sc measured 2 hrs after LPS challenge; type: functional
Summary of the method: (§2)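 Murine sublethal endotoxemia: LPS given intraperitoneally, with serum TNF-α measured 2 h after the LPS injection as the end point. Compound was given subcutaneously or orally. Vehicle was 0.6% DMSO and 1% carboxymethylcellulose (final concentrations) in sterile water. Effect is reported as % relative to control.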

Mus musculus [3] = test: Antiinflammatory activity in po dosed mouse assessed as inhibition of LPS-induced TNFalpha upregulation measured 2 hrs after LPS challenge relative to control; type: functional
Summary of the method: (§3)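 Murine sublethal LPS endotoxemia screen. LPS is injected intraperitoneally and serum TNF-α is measured 2 h later as the end point. Compound is given subcutaneously or orally in a vehicle of 0.6% DMSO plus 1% carboxymethylcellulose (final concentrations) in sterile water. Values are % relative to control.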

[4] = target: C-C chemokine receptor type 2 (Homo sapiens) (UniProt P41597); test: Antagonist activity at CCR2 in human THP1 cells assessed as inhibition of CCL2-induced chemotaxis at 100 nM after 2 hrs by microtiter format trans-well migration assay; type: functional, cell-based; conditions: THP-1; summary of the method: as §1
Mus musculus [5] = test: Antiinflammatory activity in mouse assessed as inhibition of LPS-induced TNFalpha upregulation at 0.065 mg, po measured 2 hrs after LPS challenge; type: functional; summary of the method: as §2
Rattus norvegicus [6] = test: Plasma concentration in Sprague-Dawley rat at 3 mg/kg, po administered as single dose; type: ADME, organism-based; design: dose 3 mg/kg, route oral; conditions: in vivo
Summary of the method: (§4)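 Male Sprague-Dawley rats, three per compound, receive a single oral dose by gavage in 1% carboxymethylcellulose in 0.9% saline, with food and water ad libitum. Plasma is sampled from 5 to 480 min and drug is quantified by positive-mode LC/MS/MS after acetonitrile/formic acid extraction. The lower limit of quantitation is about 2 ng/mL. Exposure is AUC(0→t) by the linear/log trapezoidal rule, and F is oral fractional bioavailability.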

Mus musculus [7] = test: Antiinflammatory activity in sc dosed mouse assessed as inhibition of LPS-induced TNFalpha upregulation measured 2 hrs after LPS challenge relative to control; type: functional; summary of the method: as §3
Rattus norvegicus [8] = test: AUC (0 to t) in Sprague-Dawley rat at 1 mg/kg, iv administered as single dose; type: ADME, organism-based, Plasma; design: dose 1 mg/kg, route intravenous; conditions: in vivo
Summary of the method: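 Male Sprague-Dawley rats, three per compound per route, single dose. IV vehicle 5% DMSO in 0.9% saline; oral gavage vehicle 1% carboxymethylcellulose in 0.9% saline; fed ad libitum. Plasma taken 5–480 min post-dose, extracted with 0.1% formic acid in acetonitrile, quantified by LC/MS/MS (positive mode). AUC(0–t) by linear/log trapezoidal rule; IV curve back-extrapolated assuming initial volume 0.26 L/kg.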

[9] = target: C-C chemokine receptor type 2 (Homo sapiens) (UniProt P41597); test: Antagonist activity at CCR2 in human THP1 cells assessed as inhibition of CCL2-induced chemotaxis at 10 nM after 2 hrs by microtiter format trans-well migration assay; type: functional, cell-based; conditions: THP-1; summary of the method: as §1
[10] = Fractional bioavailability in Sprague-Dawley rat at 3 mg/kg, po administered as single dose; type: ADME, organism-based; conditions: in vivo; summary of the method: as §4
[11] = target: C-C chemokine receptor type 2 (Homo sapiens) (UniProt P41597); test: Antagonist activity at CCR2 in human THP1 cells assessed as inhibition of CCL2-induced chemotaxis at 0.1 nM after 2 hrs by microtiter format trans-well migration assay; type: functional, cell-based; conditions: THP-1; summary of the method: as §1
Mus musculus [12] = test: Antiinflammatory activity in mouse assessed as inhibition of LPS-induced TNFalpha upregulation at 0.000216 mg, po measured 2 hrs after LPS challenge; type: functional
Summary of the method: (§5)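 Murine sublethal endotoxemia: LPS given intraperitoneally, serum TNF-α measured 2 h after LPS injection. Compound vehicle 0.6% DMSO plus 1% carboxymethylcellulose (final concentrations) in sterile water.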

[13] = target: C-C chemokine receptor type 2 (Homo sapiens) (UniProt P41597); test: Antagonist activity at CCR2 in human THP1 cells assessed as inhibition of CCL2-induced chemotaxis at 1000 nM after 2 hrs by microtiter format trans-well migration assay; type: functional, cell-based; conditions: THP-1; summary of the method: as §1
[14] = target: C-C chemokine receptor type 2 (Homo sapiens) (UniProt P41597); test: Antagonist activity at CCR2 in human THP1 cells assessed as inhibition of CCL2-induced chemotaxis at 1 nM after 2 hrs by microtiter format trans-well migration assay; type: functional, cell-based; conditions: THP-1; summary of the method: as §1
Mus musculus [15] = test: Antiinflammatory activity in mouse assessed as inhibition of LPS-induced TNFalpha upregulation at 0.000864 mg, po measured 2 hrs after LPS challenge; type: functional; summary of the method: as §2
Mus musculus [16] = test: Antiinflammatory activity in mouse assessed as inhibition of LPS-induced TNFalpha upregulation at 0.0216 ug, sc measured 2 hrs after LPS challenge; type: functional; summary of the method: as §2
Mus musculus [17] = test: Antiinflammatory activity in mouse assessed as inhibition of LPS-induced TNFalpha upregulation at 0.0065 mg, po measured 2 hrs after LPS challenge; type: functional; summary of the method: as §2
Mus musculus [18] = test: Antiinflammatory activity in mouse assessed as inhibition of LPS-induced TNFalpha upregulation at 624 pg, po measured 2 hrs after LPS challenge; type: functional; summary of the method: as §3
Mus musculus [19] = test: Antiinflammatory activity in mouse assessed as inhibition of LPS-induced TNFalpha upregulation at 0.0216 mg, po measured 2 hrs after LPS challenge; type: functional; summary of the method: as §2
[20] = Volume of distribution at steady state in Sprague-Dawley rat at 1 mg/kg, iv administered as single dose; type: ADME, organism-based; design: dose 1 mg/kg, route intravenous; conditions: in vivo, read-out: Vdss
Summary of the method: (§6)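 Male Sprague-Dawley rats, three per compound, receive a single intravenous dose in 5% DMSO in 0.9% saline. Food and water are given ad libitum. Plasma is taken at 5, 15, 30, 60, 120, 180, 240 and 480 min. Drug is measured by LC/MS/MS after extraction with 0.1% formic acid in acetonitrile. The curve is back-extrapolated to time zero assuming an initial volume of 0.26 L/kg.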

Mus musculus [21] = test: Antiinflammatory activity in mouse assessed as inhibition of LPS-induced TNFalpha upregulation at 830 pg, sc measured 2 hrs after LPS challenge; type: functional; summary of the method: as §3
Mus musculus [22] = test: Antiinflammatory activity in mouse assessed as inhibition of LPS-induced TNFalpha upregulation at 0.078 ug, po measured 2 hrs after LPS challenge; type: functional; summary of the method: as §2
[23] = Half life in Sprague-Dawley rat at 1 mg/kg, iv administered as single dose; type: ADME, organism-based; design: dose 1 mg/kg, route intravenous; conditions: in vivo; summary of the method: as §6
Mus musculus [24] = test: Antiinflammatory activity in mouse assessed as inhibition of LPS-induced TNFalpha upregulation at 0.0216 ug, po measured 2 hrs after LPS challenge; type: functional; summary of the method: as §2
Mus musculus [25] = test: Antiinflammatory activity in mouse assessed as inhibition of LPS-induced TNFalpha upregulation at 0.00312 ug, po measured 2 hrs after LPS challenge; type: functional; summary of the method: as §2
Mus musculus [26] = test: Antiinflammatory activity in mouse assessed as inhibition of LPS-induced TNFalpha upregulation at 0.216 mg, sc measured 2 hrs after LPS challenge; type: functional; summary of the method: as §2
Mus musculus [27] = test: Antiinflammatory activity in mouse assessed as inhibition of LPS-induced TNFalpha upregulation at 0.000216 mg, sc measured 2 hrs after LPS challenge; type: functional; summary of the method: as §5
Mus musculus [28] = test: Antiinflammatory activity in sc dosed mouse assessed as inhibition of LPS-induced TNFalpha upregulation measured 2 hrs after LPS challenge; type: functional
Mus musculus [29] = test: Antiinflammatory activity in mouse assessed as inhibition of LPS-induced TNFalpha upregulation at 0.0216 mg, sc measured 2 hrs after LPS challenge; type: functional; summary of the method: as §2
Mus musculus [30] = test: Antiinflammatory activity in po dosed mouse assessed as inhibition of LPS-induced TNFalpha upregulation measured 2 hrs after LPS challenge; type: functional
Mus musculus [31] = test: Antiinflammatory activity in mouse assessed as inhibition of LPS-induced TNFalpha upregulation at 0.216 mg, po measured 2 hrs after LPS challenge; type: functional; summary of the method: as §2
[32] = target: C-C chemokine receptor type 2 (Homo sapiens) (UniProt P41597); test: Antagonist activity at CCR2 in human THP1 cells assessed as inhibition of CCL2-induced chemotaxis at 0.01 nM after 2 hrs by microtiter format trans-well migration assay; type: functional, cell-based; conditions: THP-1; summary of the method: as §1

Sequence of C-C chemokine receptor type 2 (Homo sapiens) (P41597 whole entry, looked up): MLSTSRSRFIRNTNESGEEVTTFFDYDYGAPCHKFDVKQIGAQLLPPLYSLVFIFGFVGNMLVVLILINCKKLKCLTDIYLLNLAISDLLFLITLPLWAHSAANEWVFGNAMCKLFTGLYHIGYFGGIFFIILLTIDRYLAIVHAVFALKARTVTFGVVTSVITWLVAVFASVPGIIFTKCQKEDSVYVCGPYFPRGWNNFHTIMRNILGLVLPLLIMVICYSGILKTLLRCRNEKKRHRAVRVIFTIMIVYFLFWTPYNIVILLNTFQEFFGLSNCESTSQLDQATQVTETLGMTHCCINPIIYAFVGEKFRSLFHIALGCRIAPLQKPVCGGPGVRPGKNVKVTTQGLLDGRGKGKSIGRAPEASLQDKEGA

- ED50 [1]: 0.5 nM
Structure (SMILES): O=C(N[C@H]1CCCCNC1=O)C1CCCCC1

- ED50 [1]: 15 nM
Structure (SMILES): CCCCCCCCCCCC(=O)N[C@H]1CCCCNC1=O

- ED50 [1]: 3 nM
Structure (SMILES): CCCCCCCCCCC(C)C(=O)N[C@H]1CCCCNC1=O (mixture of isomers; form 1)

- inhibition [4]: 98%
- Cp (Rattus norvegicus [6]): < 2 ng/mL
- AUC (Rattus norvegicus [8]): 477 ng·min/mL
- inhibition [9]: 100%
- bioavailability [10]: < 1%
- inhibition [11]: 11%
- inhibition [13]: 100%
- inhibition [14]: 99%
- ED50 [1]: 0.09 nM
- Vd [20]: 0.8 L/kg
- half-life [23]: 16 min
Structure (SMILES): O=C1NCCCC[C@@H]1NC(=O)C12CC3CC(CC(C3)C1)C2
- inhibition (INH) (Mus musculus [2]): 71%
- inhibition (INH) (Mus musculus [3]): 90%
- inhibition (INH) (Mus musculus [5]): 83%
- inhibition (INH) (Mus musculus [7]): 90%
- inhibition (INH) (Mus musculus [12]): 76%
- inhibition (INH) (Mus musculus [15]): 78%
- inhibition (INH) (Mus musculus [16]): 29%
- inhibition (INH) (Mus musculus [17]): 71%
- inhibition (INH) (Mus musculus [18]): 8%
- inhibition (INH) (Mus musculus [19]): 75%
- inhibition (INH) (Mus musculus [21]): -12%
- inhibition (INH) (Mus musculus [22]): 59%
- inhibition (INH) (Mus musculus [24]): 60%
- inhibition (INH) (Mus musculus [25]): 30%
- inhibition (INH) (Mus musculus [26]): 89%
- inhibition (INH) (Mus musculus [27]): 56%
- ED50 (Mus musculus [28]): 2 µg/kg
- inhibition (INH) (Mus musculus [29]): 89%
- ED50 (Mus musculus [30]): 0.5 µg/kg
- inhibition (INH) (Mus musculus [31]): 91%

- inhibition [4]: 101%
- inhibition [9]: 98%
- inhibition [11]: 14%
- inhibition [13]: 100%
- inhibition [14]: 46%
- ED50 [1]: 0.44 nM
- inhibition [32]: 26%
Structure (SMILES): O=C1NCCCC[C@H]1NC(=O)C12CC3CC(CC(C3)C1)C2
